Bioassay records deposited in PubChem by The Scripps Research Institute Molecular Screening Center.
V1aR counter: counter-screen for oxytocin receptor agonists: human V1a receptor agonists. CHO-V1R cells, Fluo-8 calcium fluorescence, agonist mode; 0% DMSO, 100% 3 nM vasopressin. P37288. hit rate 0.25% among 320,000. activation, % at 3 µM. AID 2797;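 active = activation above the mean activation of all tested compounds plus 3 SD, per screening run, cut at about 20% in these data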;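 note: signal is peak over basal fluorescence ratio across a 100 second FLIPR read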
OXTR potentiator: potentiates the human oxytocin receptor response | P30559 | CHO-OTR cells, Fluo-8 calcium fluorescence, potentiator mode; 0% = oxytocin EC15, 100% = EC100 | activation, % at 3 µM | hit rate 0.061% among 320,000 | AID 2445;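 active = activation above that plate's cutoff, the mean activation of tested compounds plus 3 SD, cut at about 6.6% in these data, passing the limit was not always enough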;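 note: 100% uses oxytocin at 75 nM as the full agonist control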
Target sequence (P30559 whole entry, looked up): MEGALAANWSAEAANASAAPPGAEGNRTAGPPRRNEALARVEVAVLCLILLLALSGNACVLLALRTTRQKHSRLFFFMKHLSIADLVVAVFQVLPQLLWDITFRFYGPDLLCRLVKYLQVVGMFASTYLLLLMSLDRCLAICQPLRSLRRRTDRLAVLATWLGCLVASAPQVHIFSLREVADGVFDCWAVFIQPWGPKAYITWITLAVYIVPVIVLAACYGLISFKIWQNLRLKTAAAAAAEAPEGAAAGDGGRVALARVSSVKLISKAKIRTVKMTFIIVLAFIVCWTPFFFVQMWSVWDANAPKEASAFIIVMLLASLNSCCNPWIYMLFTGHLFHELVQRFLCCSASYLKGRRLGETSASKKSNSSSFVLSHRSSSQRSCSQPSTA
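Material: CHO-OTR cells, human receptor; compound dosing: single dose, 3.0 µM nominal final compound concentration; schedule: 6 min compound pre-incubation at room temperature, 100 s kinetic read; measured by: kinetic Fluo-8 calcium fluorescence; read-out basis: % activation vs EC15 and EC100 oxytocin; controls: EC15 oxytocin alone as 0%, 75 nM oxytocin as 100%; replicates: singlicate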
OXTR agonist: human OXTR agonism. hit rate 0.32% among 320,000. P30559. CHO-OTR cells, Fluo-8 calcium fluorescence; normalized: DMSO 0%, oxytocin 100%. activation, % at 3 µM. AID 2435;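 active = activation above the mean of all tested compounds plus 3 SD, cutoff set per screening run, cut at about 20% in these data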;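 note: peak over basal fluorescence ratio from a 100 s FLIPR kinetic read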
TAAR1 antag: antagonists of human TAAR1. Q96RJ0. CHO RD-HGA16 TAAR1, Fluo-8 calcium fluorescence, antagonist. inhibition, % at 3 µM. hit rate 1.5% among 360,000. AID 624466;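 active = inhibition above a per-plate cutoff, the mean inhibition of test compounds on that plate plus 3 SD, cut at about 49% in these data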;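 note: 0% = DMSO plus EC80 beta-PEA response and 100% = DMSO alone without agonist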
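Test system: RD-HGA16 CHO cells with stable hTAAR1 and Gα16 / Probe or stimulus: EC80 β-phenethylamine stimulus / Times: seeding 17-24 h prior, 75-min 37 °C, 30-min RT dye loading / Detection: Fluo-8 calcium-sensitive fluorescence / Read-out basis: % inhibition scaled between DMSO and EC80 PEA controls / Repeats: singlicate, one well per test compound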
TAAR1 agonist: agonists of human TAAR1; Q96RJ0; CHO RD-HGA16 TAAR1, Fluo-8 calcium fluorescence; vehicle wells 0%, saturating PEA agonist 100%; activation, % at 3 µM; hit rate 0.99% among 360,000; AID 624467;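 active = activation above the mean activation of all test compounds in the run plus 3 SD, cut at about 38% in these data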
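System: CHO-derived RD-HGA16 cells with stable Gα16 and human TAAR1. Times: 17-24 h plating, Fluo-8 75 min 37 °C, 30 min RT. Measured by: calcium-sensitive Fluo-8 signal, excitation 470-495, emission 515-575 nm. Read-out basis: % activation relative to PEA EC100 response. Control set: DMSO and PEA EC100. Repeats: no replicates (n 1).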
An asterisk follows results filed as active; x = not tested or not shown; + = active, no number. Shown are actives, neighbours in structure and some others; about 2.3% of the full set was active somewhere.

SMILES | V1aR counter | OXTR potentiator | OXTR agonist | TAAR1 antag | TAAR1 agonist
CCOC(=O)C1C(=O)CC(C)(O)C(C(=O)OCC)C1/C=C/c1ccccc1 (centres undefined) | x | x | x | 56.4* | 8.9
Cc1cc2nc3c(=O)[nH]c(=S)[nH]c3nc2cc1NC(=O)C(F)(F)F | 80.0* | -16.7 | 55.0* | -3.5 | 10.9
Cc1ccc(/C=C/C(=O)Nc2cccc3cccnc23)o1 | 2.1 | -1.1 | 0.7 | -8.6 | 8.1
O=C1CN(C(=O)COc2ncnc3ccccc23)c2ccccc2N1 | 2.0 | -2.7 | -0.1 | 11.4 | 3.2
CCCNC(=O)CS(=O)(=O)Cc1nc(-c2cccc(OC)c2)oc1C | 4.4 | 0.9 | -0.5 | -11.0 | -0.4
O=C(/C=C/c1ccccc1)CC(=O)c1ccccc1 | x | x | x | 5.4 | -0.3
COc1nc(NC(C)(C)C)nc(Oc2ccc(=O)n(-c3ccccc3)n2)n1 | -0.5 | 1.5 | 0.2 | 4.9 | 18.1
O=[N+]([O-])c1cc([N+](=O)[O-])c2cc(-c3cccnc3)[nH]c2c1 | 3.0 | -4.4 | 3.1 | 49.5* | 19.3
CSCC[C@H](NC(=O)NCc1ccccc1F)C(=O)O | 1.3 | -6.0 | 0.3 | -6.4 | 0.1
CC(C)(C)OC(=O)CNC(=O)c1[nH]cnc1C(=O)Nc1ccc(CNC(=O)OC(C)(C)C)cc1 | 1.6 | -11.7 | -1.8 | 59.1* | 26.9
O=C(COc1ccccc1)Nc1nc(-c2ccc(S(=O)(=O)N3CCOCC3)cc2)cs1 | 7.3 | -12.3 | 1.6 | 55.4* | 20.3
CCNC(=O)COC(=O)C1CCC(=O)N(c2ccc(OC)cc2)C1c1ccc(OC)cc1 (centres undefined) | -0.6 | -2.9 | -0.2 | -0.5 | 1.4
CCOc1cccc(-c2c(C(=O)N/N=C/c3ccc(C)s3)nnn2-c2nonc2N)c1 | 8.8 | -4.0 | 3.2 | -12.9 | 53.0*
COc1ccc(CC(N)c2csc(NC(=O)NCCc3ccccc3)n2)cc1 (centres undefined) | x | x | x | 44.3 | 38.1*
COC(=O)/C=C/C(=O)N1CCN(c2cccc(Cl)c2)CC1 | 1.2 | -4.9 | -0.4 | x | x
COC(=O)c1cc(NC(=O)Nc2ccccc2)ccc1Cl | 13.2 | -12.9 | 13.8 | 53.6* | 26.1
C#CCOCCOCCOCCNc1nc(N2CCN(C(=O)CCCCCCCCCCNC(=O)[C@H](CCCCN)n3cc(CCO)nn3)CC2)nc(N2CCN(C(=O)CCCCCCCCCCNC(=O)[C@H](CCCCN)n3cc(C[C@@H](C)CC)nn3)CC2)n1 | 24.6* | -13.5 | 6.1 | x | x
O=C1N/C(=N\S(=O)(=O)c2ccccc2)S/C1=C\c1cc([N+](=O)[O-])ccc1O | 20.4* | -16.8 | 25.4* | 53.6* | 36.8
CCOc1cc(N2CCOCC2)c(OCC)cc1NC(=O)c1cc(-c2ccco2)nc2ccccc12 | -0.5 | -2.6 | -0.9 | 70.9* | 15.3
COC(=O)c1c(C)oc2ccc(N(C(=O)c3ccncc3)S(=O)(=O)c3ccc4ccccc4c3)cc12 | 6.6 | -1.3 | 2.9 | 49.9* | 2.1
CCCC[C@@H]1CNCCN1CCc1cc(C(F)(F)F)cc(C(F)(F)F)c1 | 1.7 | -4.5 | 4.7 | -18.4 | 24.5
O=[N+]([O-])c1ccc(CN2CCC(Cc3ccccc3)CC2)cc1 | x | x | x | 0.3 | -2.4
COc1ccc(C(C(=O)NC2CCCC2)N(Cc2ccco2)C(=O)c2snc(C(N)=O)c2N)cc1OC (centres undefined) | 0.5 | -15.0 | 0.8 | 42.6 | 14.3
CCc1c(-c2ccc(F)cc2)ncn1CCc1ccccc1OC | x | x | x | -24.5 | 3.1
Cn1cccc1C(=O)NC(=O)COC(=O)CCNS(=O)(=O)c1cccc(C(F)(F)F)c1 | 4.9 | -2.7 | 2.2 | -3.4 | 0.7
SMILES | V1aR counter | OXTR potentiator | OXTR agonist | TAAR1 antag | TAAR1 agonist
COc1ccc(-c2csc(C(O)c3ccc(F)cc3)n2)cc1 (centres undefined) | x | x | x | 78.4* | 61.7*
O=C1NC[C@H](c2ccccc2)OC(=O)[C@H](Cc2ccc(F)cc2)CC/C=C/C[C@@H]1CC(=O)N(CCO)Cc1ccccc1 | 2.0 | -9.6 | -0.9 | 57.2* | 18.3
COc1cc(OC)nc(Nc2nc(C(N)Cc3ccc(C(F)(F)F)cc3)cs2)n1 (centres undefined) | x | x | x | 34.2 | 52.7*
Cc1ccc(S(=O)(=O)Nc2ccc(C(=O)NCc3ccncc3)cc2)cc1 | 0.8 | -7.8 | -0.1 | -7.7 | 1.2
COc1ccc(N(C)S(=O)(=O)c2cccc(C(=O)OCC(=O)N3CC(C)CC(C)C3)c2)cc1 (centres undefined) | 7.8 | -10.1 | 6.0 | 54.4* | 9.2
COc1ccc(OC)c(-c2csc(NC(=O)Cn3[nH]c(=O)c4ccccc4c3=O)n2)c1 | 1.2 | -5.6 | 0.0 | 54.2* | 4.2
Cc1ncc(CO)c2c1Oc1nc(-c3ccccc3)nc(SCC(=O)N3CCCCC3)c1C2 | 3.5 | -5.2 | 3.0 | 40.7 | 9.2
